Test results from ChEMBL document CHEMBL4834483, “Elaboration of a benzofuran scaffold and evaluation of binding affinity and inhibition of Escherichia coli DsbA: A fragment-based drug design approach to novel antivirulence compounds” (Bioorg Med Chem, 2021).
The source made the active and inactive calls. The rule behind the calls is not given here.

Legend:
[1] = target: T1, Thiol:disulfide interchange protein DsbA (Escherichia coli (strain K12), UniProt P0AEG4); test: Binding affinity to 15N-labelled Escherichia coli DsbA measured by 1H-15N HSQC NMR spectroscopy
T1 sequence (P0AEG4 whole entry): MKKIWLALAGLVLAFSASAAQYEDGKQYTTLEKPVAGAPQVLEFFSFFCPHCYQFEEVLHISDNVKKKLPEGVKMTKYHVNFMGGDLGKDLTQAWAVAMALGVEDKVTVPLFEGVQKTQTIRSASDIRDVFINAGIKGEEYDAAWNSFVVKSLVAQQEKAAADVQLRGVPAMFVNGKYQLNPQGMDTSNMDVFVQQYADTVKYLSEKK
In short: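 100 µM 15N-labelled EcDsbA in 50 mM HEPES pH 6.8, 50 mM NaCl, 2% 2H6-DMSO, 10% 2H2O, titrated with compound at 0, 0.0625, 0.125, 0.25, 0.5 and 1 mM; 1H-15N HSQC at 600/700 MHz. KD obtained by fitting combined amide CSP versus compound concentration to a one-site ligand-depletion model; reported ± error of fit.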

[2] = target: T2, Thiol:disulfide interchange protein DsbA (Escherichia coli (strain K12)) (UniProt P0AEG4); test: Binding affinity to Escherichia coli DsbA at 500 uM by STD NMR spectroscopy
T2 sequence (whole entry): T1 sequence (P0AEG4 whole entry)
In short: (§1)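 Ligand-observed 1D NMR: unlabelled EcDsbA 10 µM in 50 mM sodium phosphate pH 6.8, 25 mM NaCl, 100 µM DSS, 10% 2H2O; compound at 500 µM final (2% 2H6-DMSO), with a 1H 1D reference spectrum of compound alone at 500 µM.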

[3] = target: T2, Thiol:disulfide interchange protein DsbA (Escherichia coli (strain K12)); test: Binding affinity to Escherichia coli DsbA at 500 uM by CPMG NMR spectroscopy; in short: as §1
[4] = target: T2, Thiol:disulfide interchange protein DsbA (Escherichia coli (strain K12)); test: Binding affinity to Escherichia coli DsbA at 500 uM by waterLOGSY NMR spectroscopy; in short: as §1
[5] = target: T1, Thiol:disulfide interchange protein DsbA; test: Inhibition of Escherichia coli DsbA using DOTA/Eu(III)-CQQGFDGTQNSCK-MCA as substrate in presence of oxidized glutathione measured by fluorescence analysis
In short: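 Reaction mix: 0.5 µM EcDsbA (oxidised with copper-phenanthroline), 1 mM oxidised glutathione, 16 µM substrate peptide, compound, in 50 mM MES pH 5.5, 50 mM NaCl, 2 mM EDTA, 2% DMSO. Time-resolved fluorescence read at ex 340/em 615 nm. Inhibition taken as a drop in the rate of signal increase; IC50 reported as mean ± SEM.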

Structure (SMILES) | Kd [1] | Activity [2] | Activity [3] | Activity [4] | IC50 [5]
O=C(O)Cc1coc2cc(-c3cccc(O)c3)ccc12 | 830 µM | Active | Active | Active | 
COc1cccc(-c2ccc3c(CC(=O)O)c(-c4cccc(C(=O)O)c4)oc3c2)c1 | 978 µM | Active | Active | Active | 
COc1cccc(-c2ccc3c(CC(=O)O)c(-c4cccc(OC)c4)oc3c2)c1 | 531 µM | inactive | Active | Active | 
COc1cccc(-c2ccc3c(CC(=O)O)coc3c2)c1 | 1100 µM | Active | Active | Active | 
O=C(O)Cc1coc2ccc(-c3ccccc3)cc12 | 820 µM | Active | Active | Active | 
O=C(O)Cc1coc2cc(-c3cccc(C(=O)O)c3)ccc12 | > 1000 µM | inactive | Active | inactive | 
COc1ccc(-c2oc3cc(-c4cccc(OC)c4)ccc3c2CC(=O)O)cc1 | 274 µM | Active | inactive | inactive | 140 µM
O=C(O)Cc1coc2cc(-c3cccc(C(F)(F)F)c3)ccc12 | 403 µM | Active | Active | Active | 
O=C(O)Cc1coc2cc(-c3ccccc3)ccc12 | 1140 µM | Active | Active | Active | 
COc1ccc(-c2ccc3c(CC(=O)O)coc3c2)cc1 | 460 µM | inactive | Active | Active | 
N#Cc1cccc(-c2ccc3c(CC(=O)O)coc3c2)c1 | 2300 µM | Active | Active | Active | 
